We go through one compound from ChEMBL document CHEMBL4229344 (Eur J Med Chem, 2018).

For experiment [1], the target named is Tyrosine-protein kinase ABL2 (Homo sapiens) (UniProt P42684). Description: Binding affinity to wild-type human ABL2 (A248 to G542 residues) expressed in bacterial expression system assessed as residual binding level at 1 uM by Kinomescan method relative to control. In a few lines:
(§1)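 KINOMEscan competition binding against 468 purified kinases/mutants, test compound at 1 µM; residual binding relative to control.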

Experiment [2] concerns the target Activin receptor type-1 (Homo sapiens) (UniProt Q04771). Description: Binding affinity to wild-type human ACVR1 (C188 to C509 residues) expressed in bacterial expression system assessed as residual binding level at 1 uM by Kinomescan method relative to control. In a few lines: (§2)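 Single-concentration (1 μM) competition-binding screen run by KINOMEscan against a panel of 468 purified kinases and mutants. The read-out is the relative binding activity of the test compound to each kinase.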

Experiment [3] addresses Aurora kinase A (Homo sapiens) (UniProt O14965). Description: Binding affinity to wild-type human partial length AURKA (E122 to K401 residues) expressed in mammalian expression system assessed as residual binding level at 1 uM by Kinomescan method relative to control. In short, it runs like this: (§3)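 Kinome-wide competition binding screen against a panel of 468 purified kinases/mutants, with the test compound at a single concentration of 1 μM. Read-out is the relative binding activity of each kinase in the presence of compound.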

The target of experiment [4] is Protein-tyrosine kinase 6 (Homo sapiens) (UniProt Q13882). Description: Binding affinity to wild-type human partial length BRK (L166 to T451 residues) expressed in bacterial expression system assessed as residual binding level at 1 uM by Kinomescan method relative to control. In short, it runs like this:
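Single-concentration KINOMEscan (DiscoverX) binding screen at 1 μM against a panel of 468 purified kinases and mutants. The read-out is binding relative to control.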

Experiment [5] concerns the target Calcium/calmodulin-dependent protein kinase kinase 1 (Homo sapiens) (UniProt Q8N5S9). Briefly: Binding affinity to wild-type human partial length CAMKK1 (R65 to E414 residues) expressed in bacterial expression system assessed as residual binding level at 1 uM by Kinomescan method relative to control. In a few lines: as §3
For experiment [6], the target named is Cyclin-dependent kinase 19 (Homo sapiens) (UniProt Q9BWU1). Briefly: Binding affinity to wild-type human partial length CDK11 (M1 to N360 residues) expressed in bacterial expression system assessed as residual binding level at 1 uM by Kinomescan method relative to control. In short, it runs like this:
as §3

In experiment [7] the target is Myotonin-protein kinase (Homo sapiens) (UniProt Q09013). Description: Binding affinity to wild-type human partial length DMPK (V47 to V415 residues) expressed in bacterial expression system assessed as residual binding level at 1 uM by Kinomescan method relative to control. In a few lines: as §3
Experiment [8] addresses Mitogen-activated protein kinase 3 (Homo sapiens) (UniProt P27361). Description: Binding affinity to wild-type human full length ERK1 (M1 to P379 residues) expressed in bacterial expression system assessed as residual binding level at 1 uM by Kinomescan method relative to control. In short, it runs like this:
as §2

The target in experiment [9] is Fibroblast growth factor receptor 2 (Homo sapiens) (UniProt P21802). Description: Binding affinity to wild-type human partial length FGFR2 (D457 to E769 residues) expressed in bacterial expression system assessed as residual binding level at 1 uM by Kinomescan method relative to control. In a few lines:
as §3

The test system of experiment [10] is Hepatocyte growth factor receptor (Homo sapiens), P08581 [Y1235D]. Description: Binding affinity to human partial length MET Y1235D mutant (D1010 to S1367 residues) expressed in bacterial expression system assessed as residual binding level at 1 uM by Kinomescan method relative to control. In short, it runs like this:
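Kinome-wide single-concentration binding screen (KINOMEscan) at 1 μM against a panel of 468 purified kinases and mutants. Read-out is relative binding of each kinase compared with control. Selectivity across the panel was summarised as an S(10) score.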

Experiment [11] has as its target Misshapen-like kinase 1 (Homo sapiens) (UniProt Q8N4C8). Description: Binding affinity to wild-type human partial length MINK (M1 to K312 residues) expressed in mammalian expression system assessed as residual binding level at 1 uM by Kinomescan method relative to control. In a few lines: as §3
The target in experiment [12] is Myosin light chain kinase (Homo sapiens) (UniProt Q32MK0). Description: Binding affinity to wild-type human partial length MLCK (D488 to K800 residues) expressed in bacterial expression system assessed as residual binding level at 1 uM by Kinomescan method relative to control. In short, it runs like this:
as §3

Experiment [13] deals with Mitogen-activated protein kinase kinase kinase 9 (Homo sapiens) (UniProt P80192). Briefly: Binding affinity to wild-type human partial length MLK1 (V88 to W426 residues) expressed in bacterial expression system assessed as residual binding level at 1 uM by Kinomescan method relative to control.
In experiment [14] the target is Mitogen-activated protein kinase 13 (Homo sapiens) (UniProt O15264). Briefly: Binding affinity to wild-type human full length p38-delta (M1 to L365 residues) expressed in bacterial expression system assessed as residual binding level at 1 uM by Kinomescan method relative to control. In a few lines: as §1
Experiment [15] concerns the target Serine/threonine-protein kinase pim-1 (Homo sapiens) (UniProt P11309). Description: Binding affinity to wild-type human partial length PIM1 (A15 to K313 residues) expressed in bacterial expression system assessed as residual binding level at 1 uM by Kinomescan method relative to control.
In experiment [16] the target is Serine/threonine-protein kinase SIK1 (Homo sapiens) (UniProt P57059). Briefly: Binding affinity to wild-type human partial length SIK (M1 to Y304 residues) expressed in bacterial expression system assessed as residual binding level at 1 uM by Kinomescan method relative to control.
Experiment [17] deals with STE20-like serine/threonine-protein kinase (Homo sapiens) (UniProt Q9H2G2). Briefly: Binding affinity to wild-type human partial length SLK (S14 to A307 residues) expressed in bacterial expression system assessed as residual binding level at 1 uM by Kinomescan method relative to control.
In experiment [18] the target is Tyrosine-protein kinase SYK (Homo sapiens) (UniProt P43405). Briefly: Binding affinity to wild-type human partial length SYK (D354 to N635 residues) expressed in bacterial expression system assessed as residual binding level at 1 uM by Kinomescan method relative to control.
In experiment [19] the target is Platelet-derived growth factor receptor beta (Homo sapiens, UniProt P09619). Description: Inhibition of PDGFRbeta (unknown origin) using poly(4:1 Glu,Tyr) peptide as substrate preincubated for 1 hr followed by addition of ATP and measured after 30 mins by ADP-Glo bioluminescence assay.
A further experiment relates to NCI-H1703. Briefly: Antiproliferative activity against human NCI-H1703 cells after 72 hrs in presence of PDGF-AA by CellTiter-Glo or CCK-8 assay. Type of experiment: functional. As to conditions: NCI-H1703, 72 h. In a few lines:
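Cells in RPMI 1640 with 10% FBS at 37 °C, 5% CO2, seeded at 1–3 × 10^4 cells/mL with serial compound dilutions for 72 h. Viability read by CellTiter-Glo luminescence or CCK-8 absorbance (450/655 nm), normalized to DMSO control.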
For orientation: ATP-based viability assays read luminescence as a measure of living cells.

In experiment [20] the target is Platelet-derived growth factor receptor alpha (Homo sapiens, UniProt P16234). Description: Inhibition of PDGF-induced PDGFRalpha autophosphorylation at Y1018 residue in human NCI-H1703 cells after 2 hrs in presence of PDGF-AA by Western blot analysis. The class given is cell-based. (In general: Immunoblotting shows a protein as a band on a membrane.)

As usually defined, the IC50 is the concentration that gives 50% inhibition. The low end stands for inhibition by little substance, the high end for a need for much substance. In general, GI50 refers to the concentration giving 50% growth inhibition. Consider `Cc1ccc(NC(=O)c2ccc(CN(CCN(C)C)C(=O)c3cccnc3)cc2)cc1Nc1nccc(-c2cccnc2)n1`, for which the Activity in experiment [1] is 69%; in experiment [2] it was 99%; in [3] it was 74%; in experiment [4], 81%; in [5], 92%; in [6], 82%. The Activity in [7] was 89%; in [8] it was 95%; in experiment [9], 80%; in experiment [10] it was 93%; in [11] it was 75%; in experiment [12] it was 80%. In addition, the Activity in experiment [13] amounted to 88%; in experiment [14] it was 79%; in experiment [15] it was 98%; in experiment [16] it was 100%; in experiment [17], 100%; in experiment [18], 96%. Besides, the IC50 in [19] came to 6.11 µM. In addition, the GI50 in the experiment with NCI-H1703 was 2.99 µM. For the same compound, the inhibition entry in [20] was “Dose-dependent effect”.
